Measured values taken from ChEMBL document CHEMBL3244305, “Analogues of 8-azainosine” (J Med Chem, 1977).
Active and inactive are the calls of the source. The calls are words filed in the database; no cut-off is given here.

Legend:
[1] = Cytotoxicity against human Hep2 cells assessed as growth inhibition; assay type: functional; details: HEp-2, read-out: ED50 (the source's name)
Summary of the method: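 Human epidermoid carcinoma No. 2 (H.Ep. No. 2) cells grown in culture with compound. ED50 is the concentration that holds growth of treated cells to 50% of untreated controls.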

HEp-2 [2] = test: Resistance ratio of ED50 for adenine phosphoribosyltransferase/adenosine kinase deficient 2-fluoro adenine/2-fluoro adenosine-resistant human Hep2 cells to ED50 for wild type human Hep2 cells; assay type: functional
HEp-2 [3] = test: Resistance ratio of ED50 for adenosine kinase deficient 6-(methylthio)purine ribonucleoside-resistant human Hep2 cells to ED50 for wild type human Hep2 cells; assay type: functional
Summary of the method: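 ED50 is measured as growth inhibition to 50% of untreated controls in an H.Ep. No. 2 subline resistant to 6-(methylthio)purine ribonucleoside that lacks adenosine kinase. It is divided by the ED50 in the sensitive (wild) H.Ep. No. 2 line.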

HEp-2 [4] = test: Resistance ratio of ED50 for hypoxanthine-guanine phosphoribosyl transferase/adenosine kinase deficient 6-mercaptopurine/6-(methylthio)purine ribonucleoside-resistant human Hep2 cells to ED50 for wild type human Hep2 cells; assay type: functional
L1210 [5] = test: Antitumor activity against mouse L1210 cells allografted in ip dosed BD2F1 mouse assessed as increase in life span administered 1 to 9 days measured on day 10 to 12 relative to control; assay type: functional
[6] = Drug degradation in buffer assessed as formation of 3,6-Dihydro-3-beta-D-ribofuranosyl-7H-1,2,3-triazolo[4,5-d]-pyrimidine-7-thione at pH 7.3 after 6 days by HPLC analysis; assay type: physicochemical; details: pH 7.3, 144 h
Summary of the method: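 Conversion in pH 7.3 buffer, under conditions meant to mirror the cytotoxicity assay, followed by high-pressure liquid chromatography.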

L1210 [7] = test: Antitumor activity against mouse L1210 cells allografted in BD2F1 mouse assessed as increase in life span at 90 mg/kg, ip administered 1 to 9 days measured on day 10 to 12 relative to control; assay type: functional; details: route intraperitoneal
L1210 [8] = test: Antitumor activity against mouse L1210 cells allografted in BD2F1 mouse assessed as increase in life span at 60 mg/kg, ip administered 1 to 9 days measured on day 10 to 12 relative to control; assay type: functional; details: route intraperitoneal
L1210 [9] = test: Antitumor activity against mouse L1210 cells allografted in BD2F1 mouse assessed as increase in life span at 40 mg/kg, ip administered 1 to 9 days measured on day 10 to 12 relative to control; assay type: functional; details: route intraperitoneal
HEp-2 [10] = test: Cytotoxicity against human Hep2 cells assessed as growth inhibition at 50 uM; assay type: functional, cell-based

SMILES: CC(C)=CCNc1ncnc2c1nnn2[C@@H]1O[C@H](CO)[C@@H](O)[C@H]1O
- EC50 [1]: < 3000 nM

SMILES: CCSc1ncnc2c1nnn2[C@@H]1O[C@H](CO)[C@@H](O)[C@H]1O
- EC50 [1]: 100 nM
- Ratio ED50 (HEp-2 [2]): 300

SMILES: CSc1ncnc2c1nnn2[C@@H]1O[C@H](COC(C)=O)[C@@H](OC(C)=O)[C@H]1OC(C)=O
- EC50 [1]: 500 nM

SMILES: OC[C@H]1O[C@@H](n2nnc3c(S)ncnc32)[C@H](O)[C@@H]1O
- EC50 [1]: 1000 nM
- Ratio ED50 (HEp-2 [3]): 90
- Ratio ED50 (HEp-2 [2]): 40

SMILES: Nc1ncnc2c1nnn2[C@@H]1O[C@H](CO)[C@@H](O)[C@H]1O
- EC50 [1]: 800 nM
- Ratio ED50 (HEp-2 [3]): 2
- Ratio ED50 (HEp-2 [2]): 2
- Ratio ED50 (HEp-2 [4]): 60
- ILS (L1210 [5]): 39%

SMILES: OC[C@H]1O[C@@H](Nc2ncnc3snnc23)[C@H](O)[C@@H]1O
- Stability [6]: Stable
- EC50 [1]: 100 nM
- ILS at 90 mg/kg (L1210 [7]): 36%
- ILS at 60 mg/kg (L1210 [8]): 28%
- ILS at 40 mg/kg (L1210 [9]): 25%

SMILES: CSc1ncnc2nn([C@@H]3O[C@H](CO)[C@@H](O)[C@H]3O)nc12
- EC50 [1]: 6000 nM

SMILES: CSc1ncnc2[nH]nnc12
- EC50 [1]: > 300000 nM

SMILES: CCOc1ncnc2c1nnn2[C@@H]1O[C@H](CO)[C@@H](O)[C@H]1O
- EC50 [1]: 100 nM
- Ratio ED50 (HEp-2 [3]): 20

SMILES: COc1ncnc2c1nnn2[C@@H]1O[C@H](CO)[C@@H](O)[C@H]1O
- EC50 [1]: 300 nM
- Ratio ED50 (HEp-2 [3]): 6
- Ratio ED50 (HEp-2 [2]): 6
- ILS (L1210 [5]): 29%

SMILES: CCCCNc1ncnc2c1nnn2[C@@H]1O[C@H](CO)[C@@H](O)[C@H]1O
- EC50 [1]: 300 nM

SMILES: Nc1ncnc2snnc12
- growth inhibition (GI) (HEp-2 [10]): inactive

SMILES: Nc1ncnc2nn([C@@H]3O[C@H](CO)[C@@H](O)[C@H]3O)nc12
- EC50 [1]: > 70000 nM

SMILES: CSc1ncnc2c1nnn2[C@@H]1O[C@H](CO)[C@@H](O)[C@H]1O
- EC50 [1]: 20 nM
- Ratio ED50 (HEp-2 [3]): 2000
- Ratio ED50 (HEp-2 [2]): 3000
- ILS (L1210 [5]): 23%

SMILES: CSc1ncnc2nn([C@@H]3O[C@H](COC(C)=O)[C@@H](OC(C)=O)[C@H]3OC(C)=O)nc12
- EC50 [1]: 7000 nM
